{"data": "Measurements pooled from the literature", "organism": "Mycobacterium tuberculosis", "read-out": "microbial growth", "note": "Lines come from different studies, so protocols differ."}
{"Structure (SMILES)": "COc1ccc(-c2cc(C(F)(F)F)c3c(N)c(C(=O)N4CC5(CCOC5)C4)sc3n2)cc1", "system": "H37RV", "endpoint": "IC50", "value": "24 µM"}
{"Structure (SMILES)": "Cc1ccc(-c2cc(NCCc3ccc(C(F)(F)F)cc3)n3cnnc3n2)o1", "system": "H37RV", "endpoint": "IC90", "value": "0.37 µM"}
{"Structure (SMILES)": "CO[C@H]1/C=C/O[C@@]2(C)Oc3c(C)c(O)c4c(O)c(c(/C=N/N5CCN(C)CC5)c(O)c4c3C2=O)NC(=O)/C(C)=C\\C=C\\[C@H](C)[C@H](O)[C@@H](C)[C@@H](O)[C@@H](C)[C@H](OC(C)=O)[C@@H]1C", "endpoint": "MIC50", "value": "0.01 µg/mL"}
{"Structure (SMILES)": "COc1ccc(-c2cc(C(F)(F)F)c3c(N)c(C(=O)NC45CC6CC(CC(O)(C6)C4)C5)sc3n2)cc1", "system": "H37RV", "endpoint": "IC50", "value": "> 100 µM"}
{"Structure (SMILES)": "CCc1ccc(CCNc2cc(-c3ccco3)nc3nncn23)cc1", "system": "H37RV", "endpoint": "MIC", "value": "0.43 µM"}
{"Structure (SMILES)": "O=C(O)c1cc2[nH]c(=S)n(Cc3cccnc3)c(=O)c2cc1Cl", "system": "H37RV", "endpoint": "MIC90", "value": "> 100 µM"}
{"Structure (SMILES)": "FC(F)(F)c1ccc(CCNc2cc(-c3ccccn3)nc3nncn23)cc1", "system": "H37RV", "endpoint": "IC90", "value": "0.53 µM"}
{"Structure (SMILES)": "O=c1c2cc(Cl)ncc2[nH]c(=S)n1Cc1cccnc1", "system": "H37RV", "endpoint": "MIC90", "value": "17.6 µM"}
{"Structure (SMILES)": "Fc1ccc(CCOc2cc(-c3ccccn3)nc3nncn23)cc1", "system": "H37RV", "endpoint": "MIC", "value": "> 100 µM"}
{"Structure (SMILES)": "NCC[C@H](O)C(=O)N[C@@H]1C[C@H](N)[C@@H](O[C@H]2O[C@H](CN)[C@@H](O)[C@H](O)[C@H]2O)[C@H](O)[C@H]1O[C@H]1O[C@H](CO)[C@@H](O)[C@H](N)[C@H]1O", "system": "H37RV", "conditions": "2.5 µg/mL", "endpoint": "inhibition", "value": "~90%"}
{"Structure (SMILES)": "CCc1ccc(CCNc2cc(-c3ccccn3)nc3nnc(C4CC4)n23)cc1", "system": "H37RV", "conditions": "5 days", "endpoint": "MIC", "value": "17 to 50 µM"}
{"Structure (SMILES)": "NC(=O)c1cncc(Cn2c(=S)[nH]c3cc(CO)c(Cl)cc3c2=O)c1", "system": "H37RV", "endpoint": "MIC90", "value": "17.2 µM"}
{"Structure (SMILES)": "COc1ccc(-c2cc(C(F)(F)F)c3c(N)c(C(=O)Nc4cccc(C)c4C)sc3n2)cc1OC", "system": "H37RV", "endpoint": "IC50", "value": "> 100 µM"}
{"Structure (SMILES)": "Clc1ccc(CCNc2cc(-c3ccccn3)nc3nnc(C4CC4)n23)cc1", "system": "H37RV", "endpoint": "MIC", "value": "36 µM"}
{"Structure (SMILES)": "N#Cc1cc2[nH]c(=S)n(Cc3cccnc3)c(=O)c2cc1Cl", "system": "H37RV", "endpoint": "MIC90", "value": "> 100 µM"}
{"Structure (SMILES)": "COc1ccc(-c2cc(C(F)(F)F)c3cc(C(=O)NC(C)c4ccccc4)sc3n2)cc1 (centres unmarked)", "system": "H37RV", "endpoint": "IC50", "value": "2.5 µM"}
{"Structure (SMILES)": "O=c1[nH]c2cc(CO)c(Cl)cc2c(=O)n1Cc1cccnc1", "system": "H37RV", "endpoint": "MIC90", "value": "> 100 µM"}
{"Structure (SMILES)": "COc1ccc(-c2cc(C(F)(F)F)c3c(N)c(C(=O)Nc4ccc(C)c(C)c4)sc3n2)cc1", "system": "H37RV", "endpoint": "IC50", "value": "> 100 µM"}
{"Structure (SMILES)": "CC(C)c1ccc(Cn2c(=S)[nH]c3ccc(Cl)cc3c2=O)cn1", "system": "H37RV", "endpoint": "MIC90", "value": "> 100 µM"}
{"Structure (SMILES)": "COCCNC(=O)c1sc2nc(-c3ccc(OC)cc3)cc(C(F)(F)F)c2c1N", "system": "H37RV", "endpoint": "IC50", "value": "> 100 µM"}
